From ChEMBL document CHEMBL1159115, “Piperidine-derived gamma-secretase modulators” (Bioorg Med Chem Lett, 2010)

Columns and labels:
[1] = Half life in mouse at 3 mg/kg, iv and 10 mg/kg, po; format: ADME, organism-based; settings: in vivo
Method in brief: (§1)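 Mouse PK: single iv dose of 3 mg/kg and oral dose of 10 mg/kg; data are the mean from three animals.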

[2] = biological target: Gamma-secretase; assay: Inhibition of gamma-secretase in human SHSY5Y cells expressing human recombinant APP assessed as amyloid beta40 formation by ELISA; format: cell-based; settings: sh-sy5y; in the assay text read “amyloid beta42 formation” for “amyloid beta40 formation”
Method in brief: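 SH-SY5Y cells overexpressing human APP Swedish variant exposed to compound for 48 h; Aβ40 (and Aβ42) in the cell medium quantified by ELISA, either Meso Scale Discovery or AlphaLISA format. Compounds also cross-screened for inhibition of Notch processing.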

[3] = biological target: Gamma-secretase; assay: (§2) Inhibition of gamma-secretase in human SHSY5Y cells expressing human recombinant APP assessed as increase in Abeta38 level after 24 hrs by DELFIA; format: cell-based; settings: sh-sy5y
[4] = biological target: T1, Gamma-secretase (Homo sapiens) (UniProt Q96BI3+Q9NZ42+Q8WW43+P49768+Q92542+P49810); assay: as §2; format: cell-based; settings: SH-SY5Y
[5] = Volume of distribution at steady state in mouse at 3 mg/kg, iv and 10 mg/kg, po; format: ADME, organism-based; settings: in vivo, read-out: Vdss; method in brief: as §1
[6] = biological target: Gamma-secretase; assay: Inhibition of gamma-secretase in human SHSY5Y cells expressing human recombinant APP assessed as effect on Abeta40 level after 24 hrs by DELFIA; format: cell-based; settings: sh-sy5y
[7] = biological target: Gamma-secretase; assay: (§3) Inhibition of gamma-secretase in human SHSY5Y cells expressing human recombinant APP assessed as decrease in Abeta42 level after 24 hrs by DELFIA; format: cell-based; settings: sh-sy5y
[8] = biological target: T1, Gamma-secretase (Homo sapiens); assay: as §3; format: cell-based; settings: SH-SY5Y
[9] = Oral bioavailability in mouse at 10 mg/kg; format: ADME, organism-based; settings: in vivo; method in brief: as §1
[10] = Oral bioavailability in dog at 1 mg/kg; format: ADME, organism-based, Canis lupus familiaris; settings: in vivo
Method in brief: (§4)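 Dog PK: iv and oral doses each 1 mg/kg; data from a single animal. Oral bioavailability was measured with the sodium salt in 1% methylcellulose vehicle.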

[11] = biological target: Gamma-secretase; assay: Inhibition of gamma-secretase in human SHSY5Y cells expressing human recombinant APP assessed as decrease in total Abeta level after 24 hrs by DELFIA; format: cell-based; settings: sh-sy5y
[12] = test system: SH-SY5Y; assay: Cytotoxicity against human SH-SY5Y cells after 24 hrs by WST1 assay; format: cell-based
[13] = biological target: Gamma-secretase; assay: Inhibition of gamma-secretase in human SHSY5Y cells expressing human recombinant APP assessed as amyloid beta42 formation by ELISA; format: cell-based; settings: sh-sy5y; in the assay text read “amyloid beta40 formation” for “amyloid beta42 formation”
Method in brief: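 SH-SY5Y cells overexpressing human APP Swedish variant were incubated with compound for 48 h. Secreted Aβ42 and Aβ40 were measured by immunoassay (MSD electrochemiluminescence or AlphaLISA).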

[14] = Half life in dog at 1 mg/kg, iv and 1 mg/kg, po; format: ADME, organism-based, Canis lupus familiaris; settings: in vivo; method in brief: as §4
[15] = Inhibition of gamma-secretase expressed in african green monkey CV1 cells coexpressing Gal4 DNA-binding/transactivation domain assessed as inhibition of notch processing by luciferase reporter assay; format: cell-based; settings: CV-1
[16] = Drug level in mouse blood at 5 mg/kg, po after 2 hrs; format: ADME, organism-based; design: dose 5 mg/kg, route oral; settings: read-out: Drug uptake
Method in brief: (§5)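 Mice dosed orally at 5 mg/kg in 1% (w/v) aqueous methylcellulose. Blood and brain sampled 2 h post-dose; brain:blood ratio derived from these levels; mean of three mice.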

[17] = Clearance in rat blood at 1 mg/kg, iv and 3 mg/kg, po; format: ADME, organism-based
Method in brief: (§6)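 Rat PK: iv 1 mg/kg paired with oral 3 mg/kg or 2 mg/kg; values are the mean from three animals. Oral bioavailability was measured with the sodium salt in 1% methylcellulose vehicle.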

[18] = Clearance in dog blood at 1 mg/kg, iv and 1 mg/kg, po; format: ADME, organism-based, Canis lupus familiaris; method in brief: as §4
[19] = Volume of distribution at steady state in dog at 1 mg/kg, iv and 1 mg/kg, po; format: ADME, organism-based, Canis lupus familiaris; settings: in vivo, read-out: Vdss; method in brief: as §4
[20] = Drug level in mouse brain at 5 mg/kg, po after 2 hrs; format: ADME, organism-based; design: dose 5 mg/kg, route oral; settings: read-out: Drug uptake; method in brief: as §5
[21] = Volume of distribution at steady state in rat at 1 mg/kg, iv and 3 mg/kg, po; format: ADME, organism-based; settings: in vivo, read-out: Vdss; method in brief: as §6
[22] = Clearance in mouse blood at 3 mg/kg, iv and 10 mg/kg, po; format: ADME, organism-based; method in brief: as §1
[23] = Oral bioavailability in rat at 3 mg/kg; format: ADME, organism-based; settings: in vivo; method in brief: as §6
[24] = test system: CV-1; assay: Inhibition of gamma-secretase expressed in african green monkey CV1 cells coexpressing Gal4 DNA-binding/transactivation domain assessed as inhibition of notch processing by luciferase reporter assay at 20 uM; format: cell-based
[25] = Half life in rat at 1 mg/kg, iv and 3 mg/kg, po; format: ADME, organism-based; settings: in vivo; method in brief: as §6

half-life [1]: 4.3 h
pIC50 [2]: 6.5
pEC50 [3]: 6.3
Activity [4]: Dose-dependent effect
Vd [5]: 1.4 L/kg
pIC50 [6]: 4.4
pIC50 [7]: 6
Activity [8]: Dose-dependent effect
bioavailability [9]: > 100%
bioavailability [10]: 72%
pIC50 [11]: 4
pIC50 [13]: 5.2
half-life [14]: 5.2 h
IC50 [15]: > 20 µM
concentration at 2 h [16]: 5.6 µM
clearance [17]: 4 mL/min/kg
clearance [18]: 3 mL/min/kg
Vd [19]: 1.1 L/kg
concentration at 2 h [20]: 4.2 µM
Vd [21]: 2.3 L/kg
clearance [22]: 4 mL/min/kg
bioavailability [23]: > 100%
half-life [25]: 6.6 h
Compound: CC(C)CC[C@H](c1ccc(C(F)(F)F)nc1)N1CC[C@@H](CC(=O)[O-])C[C@H]1c1ccc(C(F)(F)F)cc1.[Na+]
IC50 [12]: 100 µM
inhibition [24]: 24%
